Reference: ChEMBL document CHEMBL1932981, “Synthesis of novel 2, 5-dihydrofuran derivatives and evaluation of their anticancer activity” (Eur J Med Chem, 2012)

System: SW480
Assay: Cytotoxicity against human SW480 cells after 24 hrs by MTT assay
Assay type: functional, cell-based
Conditions: SW480, 24 h; call rule not given here
How it was run: (§1)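 Cell lines from the Navy Medical College, seeded at 8000 cells/well in 96-well plates. Compounds dissolved in DMSO (stock 10 g/L) and freshly diluted in medium. Dilutions were added in duplicate 24 h after seeding, with incubation continued at 37 °C. Viability read by MTT. IC50 taken as the concentration giving 50% growth inhibition, determined following NCCLS recommendations.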

| SMILES | IC50 [µM] |
| --- | --- |
| C=CC1=C(C(=O)NCC(C)C)C(c2ccc(F)cc2)OC1 (stereo unspecified) | > 100 |
| C=CC1=C(C(=O)NCCCCC)C(c2ccc(Cl)c(Cl)c2)OC1 (stereo unspecified) | 27.5 |
| C=CC1=C(C(=O)NCCCCC)C(c2ccc(OC)cc2)OC1 (stereo unspecified) | > 100 |
| C=CC1=C(C(=O)O)C(c2ccc(F)cc2)OC1 (stereo unspecified) | > 100 |
| C=CC1=C(C(=O)NCCc2cccc(OC)c2)C(c2ccc(F)cc2)OC1 (stereo unspecified) | > 100 |
| C=CC1=C(C(=O)NCCc2cccc(F)c2)C(c2ccc(F)cc2)OC1 (stereo unspecified) | > 100 |
| C=CC1=C(C(=O)NCc2ccccc2)C(c2ccc(OC)c(OC)c2)OC1 (stereo unspecified) | > 100 |
| C=CC1=C(C(=O)N2CCN(c3ccccc3Cl)CC2)C(c2ccc(OC)cc2)OC1 (stereo unspecified) | 13.1 |
| C=CC1=C(C(=O)NCC(C)C)C(c2ccc(Cl)c(Cl)c2)OC1 (stereo unspecified) | > 100 |
| C=CC1=C(C(=O)NC(C)(C)C)C(c2ccc(OC)cc2)OC1 (stereo unspecified) | > 100 |
| C=CC1=C(C(=O)Nc2ccccc2OC)C(c2ccc(F)cc2)OC1 (stereo unspecified) | > 100 |
| C=CC1=C(C(=O)Nc2ccccc2)C(c2ccc(F)cc2)OC1 (stereo unspecified) | > 100 |
| C=CC1=C(C(=O)Nc2ccc(OCC)cc2)C(c2ccc(OC)cc2)OC1 (stereo unspecified) | > 100 |
| C=CC1=C(C(=O)NCCc2cccc(OC)c2)C(c2ccc(OC)cc2)OC1 (stereo unspecified) | > 100 |
| C=CC1=C(C(=O)N2CCN(c3ccc(F)cc3)CC2)C(c2ccc(OC)cc2)OC1 (stereo unspecified) | > 100 |
| C=CC1=C(C(=O)Nc2ccccc2)C(c2ccc(OC)cc2)OC1 (stereo unspecified) | > 100 |
| C=CC1=C(C(=O)NCc2ccc(Cl)cc2)C(c2ccc(F)cc2)OC1 (stereo unspecified) | > 100 |
| C=CC1=C(C(=O)NCc2ccc(C)cc2)C(c2ccc(OC)cc2)OC1 (stereo unspecified) | 31.7 |
| C=CC1=C(C(=O)NCCc2ccccc2F)C(c2ccc(F)cc2)OC1 (stereo unspecified) | > 100 |
| C=CC1=C(C(=O)O)C(c2ccc(OC)cc2)OC1 (stereo unspecified) | > 100 |
| C=CC1=C(C(=O)NC(C)(C)C)C(c2ccc(F)cc2)OC1 (stereo unspecified) | > 100 |
| C=CC1=C(C(=O)NCc2ccccc2F)C(c2ccc(OC)cc2)OC1 (stereo unspecified) | > 100 |
| O=c1[nH]cc(F)c(=O)[nH]1 [FLUOROURACIL] | 15.7 |

System: A549
Assay: Cytotoxicity against human A549 cells after 24 hrs by MTT assay
Assay type: functional, cell-based
Conditions: Homo sapiens, A549, 24 h; read-out: IC50
How it was run: as §1

| SMILES | IC50 [µM] |
| --- | --- |
| C=CC1=C(C(=O)NCC(C)C)C(c2ccc(F)cc2)OC1 (stereo unspecified) | > 100 |
| C=CC1=C(C(=O)NCCCCC)C(c2ccc(Cl)c(Cl)c2)OC1 (stereo unspecified) | > 100 |
| C=CC1=C(C(=O)NCCCCC)C(c2ccc(OC)cc2)OC1 (stereo unspecified) | 36.5 |
| C=CC1=C(C(=O)O)C(c2ccc(F)cc2)OC1 (stereo unspecified) | > 100 |
| C=CC1=C(C(=O)NCCc2cccc(OC)c2)C(c2ccc(F)cc2)OC1 (stereo unspecified) | > 100 |
| C=CC1=C(C(=O)NCCc2cccc(F)c2)C(c2ccc(F)cc2)OC1 (stereo unspecified) | > 100 |
| C=CC1=C(C(=O)NCc2ccccc2)C(c2ccc(OC)c(OC)c2)OC1 (stereo unspecified) | > 100 |
| C=CC1=C(C(=O)N2CCN(c3ccccc3Cl)CC2)C(c2ccc(OC)cc2)OC1 (stereo unspecified) | 35.3 |
| C=CC1=C(C(=O)NCC(C)C)C(c2ccc(Cl)c(Cl)c2)OC1 (stereo unspecified) | > 100 |
| C=CC1=C(C(=O)NC(C)(C)C)C(c2ccc(OC)cc2)OC1 (stereo unspecified) | > 100 |
| C=CC1=C(C(=O)Nc2ccccc2OC)C(c2ccc(F)cc2)OC1 (stereo unspecified) | > 100 |
| C=CC1=C(C(=O)Nc2ccccc2)C(c2ccc(F)cc2)OC1 (stereo unspecified) | > 100 |
| C=CC1=C(C(=O)Nc2ccc(OCC)cc2)C(c2ccc(OC)cc2)OC1 (stereo unspecified) | 17.6 |
| C=CC1=C(C(=O)NCCc2cccc(OC)c2)C(c2ccc(OC)cc2)OC1 (stereo unspecified) | > 100 |
| C=CC1=C(C(=O)N2CCN(c3ccc(F)cc3)CC2)C(c2ccc(OC)cc2)OC1 (stereo unspecified) | 8.31 |
| C=CC1=C(C(=O)Nc2ccccc2)C(c2ccc(OC)cc2)OC1 (stereo unspecified) | > 100 |
| C=CC1=C(C(=O)NCc2ccc(Cl)cc2)C(c2ccc(F)cc2)OC1 (stereo unspecified) | > 100 |
| C=CC1=C(C(=O)NCc2ccc(C)cc2)C(c2ccc(OC)cc2)OC1 (stereo unspecified) | > 100 |
| C=CC1=C(C(=O)NCCc2ccccc2F)C(c2ccc(F)cc2)OC1 (stereo unspecified) | > 100 |
| C=CC1=C(C(=O)O)C(c2ccc(OC)cc2)OC1 (stereo unspecified) | > 100 |
| C=CC1=C(C(=O)NC(C)(C)C)C(c2ccc(F)cc2)OC1 (stereo unspecified) | > 100 |
| C=CC1=C(C(=O)NCc2ccccc2F)C(c2ccc(OC)cc2)OC1 (stereo unspecified) | > 100 |

System: HeLa
Assay: Cytotoxicity against human HeLa cells after 24 hrs by MTT assay
Assay type: functional, cell-based
Conditions: Homo sapiens, HeLa, 24 h; read-out: IC50
How it was run: as §1

| SMILES | IC50 [µM] |
| --- | --- |
| C=CC1=C(C(=O)NCC(C)C)C(c2ccc(F)cc2)OC1 (stereo unspecified) | > 100 |
| C=CC1=C(C(=O)NCCCCC)C(c2ccc(Cl)c(Cl)c2)OC1 (stereo unspecified) | > 100 |
| C=CC1=C(C(=O)NCCCCC)C(c2ccc(OC)cc2)OC1 (stereo unspecified) | > 100 |
| C=CC1=C(C(=O)O)C(c2ccc(F)cc2)OC1 (stereo unspecified) | 67.4 |
| C=CC1=C(C(=O)NCCc2cccc(F)c2)C(c2ccc(F)cc2)OC1 (stereo unspecified) | > 100 |
| C=CC1=C(C(=O)NCc2ccccc2)C(c2ccc(OC)c(OC)c2)OC1 (stereo unspecified) | > 100 |
| C=CC1=C(C(=O)N2CCN(c3ccccc3Cl)CC2)C(c2ccc(OC)cc2)OC1 (stereo unspecified) | > 100 |
| C=CC1=C(C(=O)NCC(C)C)C(c2ccc(Cl)c(Cl)c2)OC1 (stereo unspecified) | 60.1 |
| C=CC1=C(C(=O)NC(C)(C)C)C(c2ccc(OC)cc2)OC1 (stereo unspecified) | > 100 |
| C=CC1=C(C(=O)Nc2ccccc2OC)C(c2ccc(F)cc2)OC1 (stereo unspecified) | > 100 |
| C=CC1=C(C(=O)Nc2ccccc2)C(c2ccc(F)cc2)OC1 (stereo unspecified) | > 100 |
| C=CC1=C(C(=O)Nc2ccc(OCC)cc2)C(c2ccc(OC)cc2)OC1 (stereo unspecified) | > 100 |
| C=CC1=C(C(=O)NCCc2cccc(OC)c2)C(c2ccc(OC)cc2)OC1 (stereo unspecified) | > 100 |
| C=CC1=C(C(=O)N2CCN(c3ccc(F)cc3)CC2)C(c2ccc(OC)cc2)OC1 (stereo unspecified) | 9.86 |
| C=CC1=C(C(=O)Nc2ccccc2)C(c2ccc(OC)cc2)OC1 (stereo unspecified) | > 100 |
| C=CC1=C(C(=O)NCc2ccc(Cl)cc2)C(c2ccc(F)cc2)OC1 (stereo unspecified) | > 100 |
| C=CC1=C(C(=O)NCc2ccc(C)cc2)C(c2ccc(OC)cc2)OC1 (stereo unspecified) | 15.8 |
| C=CC1=C(C(=O)NCCc2ccccc2F)C(c2ccc(F)cc2)OC1 (stereo unspecified) | > 100 |
| C=CC1=C(C(=O)O)C(c2ccc(OC)cc2)OC1 (stereo unspecified) | 44.3 |
| C=CC1=C(C(=O)NC(C)(C)C)C(c2ccc(F)cc2)OC1 (stereo unspecified) | > 100 |
| C=CC1=C(C(=O)NCc2ccccc2F)C(c2ccc(OC)cc2)OC1 (stereo unspecified) | > 100 |
| O=c1[nH]cc(F)c(=O)[nH]1 [FLUOROURACIL] | 16.3 |

Same assay, conditions: hela

| SMILES | IC50 |
| --- | --- |
| C=CC1=C(C(=O)NCCc2cccc(OC)c2)C(c2ccc(F)cc2)OC1 (stereo unspecified) | Not Active |

System: not listed separately
Assay: Cytotoxicity against human QGY7701 cells after 24 hrs by MTT assay
Assay type: functional, cell-based
Conditions: QGY7701, 24 h
How it was run: as §1

| SMILES | IC50 [µM] |
| --- | --- |
| C=CC1=C(C(=O)NCC(C)C)C(c2ccc(F)cc2)OC1 (stereo unspecified) | > 100 |
| C=CC1=C(C(=O)NCCCCC)C(c2ccc(Cl)c(Cl)c2)OC1 (stereo unspecified) | > 100 |
| C=CC1=C(C(=O)NCCCCC)C(c2ccc(OC)cc2)OC1 (stereo unspecified) | > 100 |
| C=CC1=C(C(=O)O)C(c2ccc(F)cc2)OC1 (stereo unspecified) | > 100 |
| C=CC1=C(C(=O)NCCc2cccc(OC)c2)C(c2ccc(F)cc2)OC1 (stereo unspecified) | 87.2 |
| C=CC1=C(C(=O)NCCc2cccc(F)c2)C(c2ccc(F)cc2)OC1 (stereo unspecified) | 59.8 |
| C=CC1=C(C(=O)NCc2ccccc2)C(c2ccc(OC)c(OC)c2)OC1 (stereo unspecified) | > 100 |
| C=CC1=C(C(=O)N2CCN(c3ccccc3Cl)CC2)C(c2ccc(OC)cc2)OC1 (stereo unspecified) | > 100 |
| C=CC1=C(C(=O)NCC(C)C)C(c2ccc(Cl)c(Cl)c2)OC1 (stereo unspecified) | > 100 |
| C=CC1=C(C(=O)NC(C)(C)C)C(c2ccc(OC)cc2)OC1 (stereo unspecified) | > 100 |
| C=CC1=C(C(=O)Nc2ccccc2OC)C(c2ccc(F)cc2)OC1 (stereo unspecified) | 52.8 |
| C=CC1=C(C(=O)Nc2ccccc2)C(c2ccc(F)cc2)OC1 (stereo unspecified) | 46.7 |
| C=CC1=C(C(=O)Nc2ccc(OCC)cc2)C(c2ccc(OC)cc2)OC1 (stereo unspecified) | > 100 |
| C=CC1=C(C(=O)NCCc2cccc(OC)c2)C(c2ccc(OC)cc2)OC1 (stereo unspecified) | > 100 |
| C=CC1=C(C(=O)N2CCN(c3ccc(F)cc3)CC2)C(c2ccc(OC)cc2)OC1 (stereo unspecified) | 11 |
| C=CC1=C(C(=O)Nc2ccccc2)C(c2ccc(OC)cc2)OC1 (stereo unspecified) | > 100 |
| C=CC1=C(C(=O)NCc2ccc(Cl)cc2)C(c2ccc(F)cc2)OC1 (stereo unspecified) | 36.9 |
| C=CC1=C(C(=O)NCc2ccc(C)cc2)C(c2ccc(OC)cc2)OC1 (stereo unspecified) | 43.1 |
| C=CC1=C(C(=O)NCCc2ccccc2F)C(c2ccc(F)cc2)OC1 (stereo unspecified) | 35.1 |
| C=CC1=C(C(=O)O)C(c2ccc(OC)cc2)OC1 (stereo unspecified) | > 100 |
| C=CC1=C(C(=O)NC(C)(C)C)C(c2ccc(F)cc2)OC1 (stereo unspecified) | > 100 |
| C=CC1=C(C(=O)NCc2ccccc2F)C(c2ccc(OC)cc2)OC1 (stereo unspecified) | > 100 |
| O=c1[nH]cc(F)c(=O)[nH]1 [FLUOROURACIL] | 14.3 |
